Blank lines part the entries; values can stand above or below the compound they belong to. Where a SMILES comes first, the peptide text is derived from it. [ ]: non-standard residue; d: D form. The star is where a group is joined. ξ: configuration not given here. ξF = NC(Cc1ccccc1)C(=O)O; Cbz = O=C(OCc1ccccc1)*
What was measured:
[1] = target: T1, Calpain-1 catalytic subunit (Homo sapiens) (UniProt P07384); test: Percent inhibition of human calpain 1 at 920 uM; Inhibition within […]
T1 sequence (whole entry): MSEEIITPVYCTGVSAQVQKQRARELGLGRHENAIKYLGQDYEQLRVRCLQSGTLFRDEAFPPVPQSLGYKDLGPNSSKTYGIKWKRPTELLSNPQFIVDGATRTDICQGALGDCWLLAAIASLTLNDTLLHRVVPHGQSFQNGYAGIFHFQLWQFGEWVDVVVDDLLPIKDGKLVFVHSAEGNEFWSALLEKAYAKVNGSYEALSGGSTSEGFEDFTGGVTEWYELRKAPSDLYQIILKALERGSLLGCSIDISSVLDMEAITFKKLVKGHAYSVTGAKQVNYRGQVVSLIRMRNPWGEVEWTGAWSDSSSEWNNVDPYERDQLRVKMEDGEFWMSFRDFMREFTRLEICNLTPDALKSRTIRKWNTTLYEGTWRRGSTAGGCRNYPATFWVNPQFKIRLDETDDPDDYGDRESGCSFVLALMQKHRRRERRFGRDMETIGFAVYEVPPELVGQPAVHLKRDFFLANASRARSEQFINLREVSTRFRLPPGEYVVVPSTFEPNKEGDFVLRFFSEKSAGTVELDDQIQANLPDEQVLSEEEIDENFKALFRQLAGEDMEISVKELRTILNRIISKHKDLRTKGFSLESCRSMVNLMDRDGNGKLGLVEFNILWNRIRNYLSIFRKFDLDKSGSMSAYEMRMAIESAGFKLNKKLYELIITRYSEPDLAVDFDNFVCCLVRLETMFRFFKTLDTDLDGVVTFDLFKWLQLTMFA
Outline: (§1)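 Recombinant human calpain I expressed in baculovirus, continuous fluorescence assay with Suc-Leu-Tyr-AMC (8 mM stock) in Tris 50 mM pH 7.3, EDTA 0.5 mM, βME 10 mM. Started with CaCl2 (40 mM stock). Ex 380/em 460 nm, linear for at least 2 min. Percent inhibition is the drop in initial rate against DMSO-only controls at the highest concentration tested. Values are within 10%.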

[2] = target: T1, Calpain-1 catalytic subunit (Homo sapiens); test: Percent inhibition of human calpain 1 at 500 uM; Inhibition within […]; outline: as §1
[3] = target: T1, Calpain-1 catalytic subunit (Homo sapiens); test: Percent inhibition of human calpain 1 at 300 uM; Inhibition within […]; outline: as §1
[4] = Binding affinity for rat erythrocyte calpain
[5] = target: T1, Calpain-1 catalytic subunit (Homo sapiens); test: Percent inhibition of human calpain 1 at 190 uM; Inhibition within […]; outline: as §1
[6] = target: T1, Calpain-1 catalytic subunit (Homo sapiens); test: Percent inhibition of human calpain 1 at 280 uM; Inhibition within […]; outline: as §1
[7] = target: T1, Calpain-1 catalytic subunit (Homo sapiens); test: Percent inhibition of human calpain 1 at 360 uM; Inhibition within […]; outline: as §1
[8] = Concentration required for inhibition of calpain
Outline: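 Calpain I (recombinant human, baculovirus-expressed) was hydrolysing Suc-Leu-Tyr-AMC in Tris 50 mM pH 7.3 with EDTA 0.5 mM and βME 10 mM, activated by CaCl2 (40 mM stock). Fluorescence was followed continuously at ex 380/em 460 nm. The value is the concentration giving a 50% decrease in initial hydrolysis rate relative to DMSO controls.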

[9] = target: T1, Calpain-1 catalytic subunit (Homo sapiens); test: Percent inhibition of human calpain 1 at 550 uM; Inhibition within […]; outline: as §1
[10] = target: T1, Calpain-1 catalytic subunit (Homo sapiens); test: Percent inhibition of human calpain 1 at 350 uM; Inhibition within […]; outline: as §1
[11] = target: T1, Calpain-1 catalytic subunit (Homo sapiens); test: Percent inhibition of human calpain 1 at 97 uM; Inhibition within […]; outline: as §1
[12] = target: T1, Calpain-1 catalytic subunit (Homo sapiens); test: Percent inhibition of human calpain 1 at 180 uM; Inhibition within […]; outline: as §1
[13] = target: T1, Calpain-1 catalytic subunit (Homo sapiens); test: Percent inhibition of human calpain 1 at 210 uM; Inhibition within […]; outline: as §1
[14] = target: T1, Calpain-1 catalytic subunit (Homo sapiens); test: Percent inhibition of human calpain 1 at highest 200 uM; Inhibition within […]; outline: as §1
[15] = target: T1, Calpain-1 catalytic subunit (Homo sapiens); test: Percent inhibition of recombinant human calpain 1 at highest concentration of 150 uM; Inhibition values are within […]; outline: as §1
[16] = target: T1, Calpain-1 catalytic subunit (Homo sapiens); test: Percent inhibition of human calpain 1 at 170 uM; Inhibition within […]; outline: as §1
[17] = target: T1, Calpain-1 catalytic subunit (Homo sapiens); test: Percent inhibition of human calpain 1 at 130 uM; Inhibition within […]; outline: as §1
[18] = target: T1, Calpain-1 catalytic subunit (Homo sapiens); test: Percent inhibition of human calpain 1 at 680 uM; Inhibition within […]; outline: as §1
[19] = target: T1, Calpain-1 catalytic subunit (Homo sapiens); test: Percent inhibition of human calpain 1 at 580 uM; Inhibition within […]; outline: as §1
[20] = target: T1, Calpain-1 catalytic subunit (Homo sapiens); test: Percent inhibition of human calpain 1 at 160 uM; Inhibition within […]; outline: as §1
[21] = target: T1, Calpain-1 catalytic subunit (Homo sapiens); test: Percent inhibition of human calpain 1 at 120 uM; Inhibition within […]; outline: as §1
[22] = target: T1, Calpain-1 catalytic subunit (Homo sapiens); test: Percent inhibition of human calpain 1 at 100 uM; Inhibition within […]; outline: as §1
[23] = target: T1, Calpain-1 catalytic subunit (Homo sapiens); test: Percent inhibition of human calpain 1 at 610 uM; Inhibition within […]; outline: as §1
[24] = target: T1, Calpain-1 catalytic subunit (Homo sapiens); test: Percent inhibition of human calpain 1 at 650 uM; Inhibition within […]; outline: as §1
[25] = target: T1, Calpain-1 catalytic subunit (Homo sapiens); test: Percent inhibition of human calpain 1 at 90 uM; Inhibition within […]; outline: as §1
[26] = target: T1, Calpain-1 catalytic subunit (Homo sapiens); test: Percent inhibition of human calpain 1 at 110 uM; Inhibition within […]; outline: as §1

SMILES: CC(C)C[C@@H]1NC(=O)[C@H](Cc2c[nH]c3ccccc23)NC1=O
inhibition [1]: 0%

SMILES: O=C1N[C@@H](Cc2ccc(O)cc2)C(=O)N[C@H]1Cc1ccc(O)cc1
inhibition [2]: 0%

SMILES: CC(C)[C@H](NC(=O)OCc1ccccc1)C(=O)NC(C=O)Cc1ccccc1 (stereo partly drawn) (Cbz-Val-[ξF]-aldehyde)
Ki [4]: 10 nM

SMILES: C[C@H](O)[C@@H]1NC(=O)[C@H](Cc2ccccc2)NC1=O
inhibition [5]: 30%

SMILES: CN1C(=O)[C@H](Cc2ccc(O)cc2)N(C)C(=O)[C@@H]1Cc1ccccc1
inhibition [7]: 0%

SMILES: CC(C)c1ncc(Cc2ccccc2)nc1O
IC50 [8]: 1300 nM
inhibition [9]: 0%

SMILES: O=C(O)/C(S)=C/c1ccc(I)cc1
IC50 [8]: 400 nM

SMILES: Cc1ccc(S(=O)(=O)/N=C(/N)NCCC[C@@H]2NC(=O)[C@H](Cc3ccccc3)NC2=O)cc1
inhibition [10]: 0%

SMILES: COC(=O)C[C@H]1NC(=O)[C@H](Cc2ccc(O)cc2)NC1=O
inhibition [13]: 0%

SMILES: CC(C)C[C@@H]1NC(=O)[C@H](Cc2ccc(O)cc2)NC1=O
inhibition [5]: 0%

SMILES: COc1c([C@@H](O)CC(C)C)ccc2c1C(=O)OCc1cc(C)cc(O)c1O2 [PENICILLIDE]
IC50 [8]: 7100 nM

SMILES: CN1C(=O)[C@H](Cc2ccc(OCc3ccccc3)cc2)N(C)C(=O)[C@@H]1Cc1ccc(OCc2ccccc2)cc1
inhibition [10]: 50%

SMILES: O=C1N[C@@H](Cc2c[nH]c3ccccc23)C(=O)N[C@H]1Cc1ccc(O)cc1
inhibition [15]: 0%

SMILES: Cc1ccc(S(=O)(=O)/N=C(/N)NCCC[C@@H]2NC(=O)[C@H](Cc3ccc(O)cc3)NC2=O)cc1
inhibition [16]: 0%

SMILES: O=C1N[C@@H](Cc2c[nH]c3ccccc23)C(=O)N[C@H]1Cc1c[nH]c2ccccc12
inhibition [12]: 0%

SMILES: CN1C(=O)[C@H](Cc2ccc(O)cc2)N(C)C(=O)[C@@H]1Cc1ccc(O)cc1
IC50 [8]: 800 nM
inhibition [18]: 0%

SMILES: CC(C)[C@@H]1NC(=O)[C@H](Cc2ccc(OCc3ccccc3)cc2)NC1=O
inhibition [14]: 0%

SMILES: C[C@H](O)[C@@H]1NC(=O)[C@H](Cc2ccc(O)cc2)NC1=O
inhibition [19]: 0%

SMILES: COC(=O)C[C@@H]1NC(=O)[C@H](COCc2ccccc2)NC1=O
inhibition [15]: 0%

SMILES: COC(=O)C[C@@H]1NC(=O)[C@H](Cc2ccc(OCc3ccccc3)cc2)NC1=O
inhibition [21]: 0%

SMILES: COC(=O)C[C@@H]1NC(=O)[C@H](Cc2ccc(O)cc2)NC1=O
inhibition [25]: 25%

SMILES: CC(C)C[C@@H]1NC(=O)[C@H](COCc2ccccc2)NC1=O
inhibition [26]: 0%

Other lines, results leading:

inhibition [3]: 0%
SMILES: CN1C(=O)[C@H](Cc2ccccc2)N(C)C(=O)[C@@H]1Cc1ccccc1

inhibition [6]: 0%
SMILES: O=C1N[C@@H](Cc2ccccc2)C(=O)N[C@H]1Cc1ccccc1

inhibition [11]: 50%
SMILES: O=C1N[C@@H](Cc2ccc(OCc3ccccc3)cc2)C(=O)N[C@H]1Cc1ccc(OCc2ccccc2)cc1

inhibition [12]: 0%
SMILES: O=C1N[C@@H](Cc2ccc(O)cc2)C(=O)N[C@H]1Cc1ccccc1

inhibition [3]: 0%
SMILES: O=C1N[C@@H](Cc2ccccc2)C(=O)N[C@H]1COCc1ccccc1

inhibition [14]: 0%
SMILES: O=C1N[C@@H](Cc2c[nH]c3ccccc23)C(=O)N[C@H]1COCc1ccccc1

inhibition [17]: 0%
SMILES: CC(C)C[C@@H]1NC(=O)[C@H](Cc2ccccc2)NC1=O

inhibition [20]: 13%
SMILES: COC(=O)C[C@@H]1NC(=O)[C@H](Cc2ccccc2)NC1=O

inhibition [22]: 0%
SMILES: O=C1N[C@@H](Cc2c[nH]c3ccccc23)C(=O)N[C@H]1Cc1ccccc1

inhibition [23]: 25%
SMILES: COC(=O)C[C@H]1NC(=O)[C@H](Cc2ccccc2)NC1=O

inhibition [21]: 0%
SMILES: O=C1N[C@@H](Cc2ccc(O)cc2)C(=O)N[C@H]1COCc1ccccc1

inhibition [24]: 50%
SMILES: O=C1N[C@@H](Cc2ccc(OCc3ccccc3)cc2)C(=O)N[C@H]1Cc1ccccc1

Source: ChEMBL document CHEMBL1139620, “Synthesis of a small library of diketopiperazines as potential inhibitors of calpain” (Bioorg Med Chem Lett, 2005)
